High-throughput results deposited in PubChem BioAssay by Johns Hopkins Ion Channel Center.
A selection: hits, their analogues and other compounds. The true share with any hit is near 2.3%.
TRPC4 PAM: positive allosteric modulators of TRPC4, primary screen, cell-based, mouse TRPC4beta, HEK293 mu-opioid, Fluo-4 calcium; Short transient receptor potential channel 4 (Mus musculus), Q9QUQ5; DAMGO EC20, Fluo-4 Ca2+ flux; hits give high values; B-score at 10 µM; 0.42% of 310,000 active; AID 2227, 2009;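 active means B-score of calcium response area above 5 SD of library B-scores, with initial fluorescence ratio within 5 SD of library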;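 further: B-score of integrated fluorescence ratio over time as area under calcium response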
TRPC6 inh: mouse TRPC6 channel inhibitors, primary screen, cell-based, HEK293, membrane potential dye. Short transient receptor potential channel 6 (Mus musculus), Q61143. ACh-evoked depolarization; hits give low values. B-score at 10 µM. 1.1% of 310,000 active. AID 2553, 2010;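 active means B-score under library mean minus 3 SD, initial fluorescence not abnormally high, positive integrated signal ratio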;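 further: B-score derived from integrated fluorescence ratio over the kinetic read; more negative B-score means stronger inhibition of depolarization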
Target sequence (Q61143 whole entry, looked up): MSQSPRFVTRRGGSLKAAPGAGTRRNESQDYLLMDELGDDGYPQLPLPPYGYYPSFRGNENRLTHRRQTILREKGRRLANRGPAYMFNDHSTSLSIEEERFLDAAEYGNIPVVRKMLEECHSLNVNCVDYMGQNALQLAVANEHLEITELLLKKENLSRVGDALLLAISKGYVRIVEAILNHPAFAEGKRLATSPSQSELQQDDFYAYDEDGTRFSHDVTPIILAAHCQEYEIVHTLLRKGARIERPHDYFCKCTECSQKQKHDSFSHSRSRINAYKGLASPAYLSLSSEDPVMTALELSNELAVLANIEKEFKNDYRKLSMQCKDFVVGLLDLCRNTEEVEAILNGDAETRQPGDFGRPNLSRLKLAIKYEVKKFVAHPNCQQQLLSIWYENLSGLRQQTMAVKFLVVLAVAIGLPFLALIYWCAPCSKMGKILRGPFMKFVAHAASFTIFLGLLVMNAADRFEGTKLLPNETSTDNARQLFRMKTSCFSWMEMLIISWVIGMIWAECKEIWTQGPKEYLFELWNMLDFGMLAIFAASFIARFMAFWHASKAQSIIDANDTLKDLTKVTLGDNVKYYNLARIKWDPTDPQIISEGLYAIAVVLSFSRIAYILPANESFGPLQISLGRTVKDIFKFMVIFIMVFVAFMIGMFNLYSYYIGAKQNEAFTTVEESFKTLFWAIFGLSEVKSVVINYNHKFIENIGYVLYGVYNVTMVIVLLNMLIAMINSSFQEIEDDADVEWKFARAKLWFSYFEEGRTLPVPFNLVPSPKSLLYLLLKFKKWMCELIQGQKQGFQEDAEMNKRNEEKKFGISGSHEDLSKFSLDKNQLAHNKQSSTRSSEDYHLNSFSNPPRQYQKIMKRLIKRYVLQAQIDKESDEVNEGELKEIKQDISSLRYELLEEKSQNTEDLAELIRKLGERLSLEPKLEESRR
TRPC4 agonist: activators of mouse TRPC4 channel, primary screen, Fluo4 calcium, HEK293 TRPC4beta/mu-opioid cells; B-score at 10 µM; Fluo4 calcium fluorescence; hits give high values; 0.49% of 310,000 active; AID 2237, 2010;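 active means B-score above 5 SD of library B-scores, and initial fluorescence ratio not above library mean plus 5 SD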;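 further: positive B-score marks a calcium rise read as TRPC4 activation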
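Incubation: 45 min room-temperature Fluo4 loading, 110 s read / System: HEK293 cells stably co-expressing mouse TRPC4beta and mu-opioid receptor / Signal: Fluo4 fluorescence, kinetic / Control set: buffer (low) and maximal DAMGO (high) / Measure: integrated baseline-normalised fluorescence ratio, converted to per-well B score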
TRPC4 block: inhibitors of mouse TRPC4 channel, primary screen, Fluo4 calcium, HEK293 TRPC4beta/mu-opioid cells; Short transient receptor potential channel 4 (Mus musculus), Q9QUQ5; DAMGO-evoked Fluo4 calcium flux; hits give low values; B-score at 10 µM; 0.39% of 300,000 active;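 active means B-score over 3 SD under the library average, no early fluorescence shift, positive overall ratio signal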
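Test system – stable TRPC4beta/mu-opioid receptor HEK293 cells · Probe or stimulus – DAMGO, a submaximal dose followed by a maximal one · Dosing – one concentration per compound · Signal – Fluo4 calcium fluorescence by kinetic imaging, 5 s 1 Hz baseline · Evaluation – per-well B score of integrated baseline-normalized Fluo4 ratio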
TRPC6 act: mouse TRPC6 channel activators, primary screen, cell-based, HEK293, membrane potential dye | Short transient receptor potential channel 6 (Mus musculus), Q61143 | HEK293-TRPC6 membrane potential dye fluorescence; hits give high values | B-score at 10 µM | 0.13% of 310,000 active | AID 2550, 2010;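 active means B-score of the integrated fluorescence ratio above library mean plus 3 SD, and starting fluorescence ratio within library mean plus 5 SD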;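 further: higher score means more depolarization so channel activation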
* = called active by the depositor; i = inactive; . = no result shown.

SMILES	TRPC4 PAM	TRPC6 inh	TRPC4 agonist	TRPC4 block	TRPC6 act
O=c1cc(-c2ccccc2Cl)oc2c(NS(=O)(=O)c3cc(Cl)cc(Cl)c3O)ccc(O)c12	i	i	120*	.	i
O=c1c2cc(Br)ccc2nc(-c2cccc(C(F)(F)F)c2)n1O	i	i	193*	i	i
CC(C)(C)c1[nH]nc2c1C(C1C=CCCC1)C(C#N)=C(N)O2 (stereo not given)	i	i	i	i	i
COc1ccc(C(O)(C(C)C)C(CN2CCOCC2)c2ccc(Cl)cc2)cc1 (stereo not given)	12*	i	i	i	i
COc1cccc(C(CNC(=O)C(c2ccccc2)c2ccccc2)N(C)C)c1 (stereo not given)	i	i	i	-6*	i
CN1CCCN(S(=O)(=O)c2ccc(Cl)c(Cl)c2)CC1	12*	i	i	i	i
O=C(Cc1ccccc1F)NC1CCCc2ccccc21 (stereo not given)	i	i	i	i	i
CN(C)CCCN(C(=O)c1ccc(S(=O)(=O)N(C)C2CCCCC2)cc1)c1nc2ccc(F)cc2s1	i	i	140*	i	i
Cc1ccc(Cl)cc1NC(=S)NN	i	i	i	i	i
Cc1csc2c(N3CCN(C(=O)NC(C)(C)C)CC3)ncnc12	i	i	84*	i	i
C#CCNC(=O)C1=C[C@H](C2CCCCC2)C[C@H](OCc2ccc(CO)cc2)O1	i	i	57*	i	i
CCN(CC)C(=O)c1sc2nc(-c3ccncc3)[nH]c(=O)c2c1C	i	i	i	i	i
CCCCN(CC)CCCNC(=O)c1ccc(CS(=O)(=O)c2ccccc2C)o1	i	i	68*	i	i
Cc1csc(C(C)N(C)C(=O)c2ccc(OC3CCN(Cc4ccccn4)CC3)cc2)n1 (stereo not given)	i	i	i	i	i
Cn1ncc(Cl)c1C(=O)NC1CCCC1	i	i	i	i	i
O=C(Cc1cccs1)Nc1nc(-c2ccc(F)cc2F)cs1	85*	i	i	i	i
COc1ccc(CN(C)C(=O)c2ccc(NC(=O)CC3SC(N4CCCC4)=NC3=O)cc2)c(OC)c1 (stereo not given)	41*	i	i	-6*	i
Cc1ccc2nc(/N=C(\N)NC(=O)NC3CCCCC3)nc(C)c2c1	i	i	55*	i	i
COc1cccc(C(=O)NNS(=O)(=O)c2ccc(C)cc2)c1	i	i	i	i	i
O=C1COc2ccc(N3C(=O)C=CC3=O)cc2N1	i	i	i	-7*	i
CCOc1ccc2nc(NC(=O)CN3CCC(n4nnc5cc(F)ccc54)CC3)sc2c1	i	i	i	i	i
C/C(=N\NC(=O)COc1ccc(C)cc1C(C)C)c1ccc(-n2ccnc2)cc1	28*	i	i	i	i
COc1ccccc1NS(=O)(=O)c1cccc(C(=O)NCC(c2ccc(F)cc2)N2CCOCC2)c1 (stereo not given)	i	i	i	i	i
Cc1ccc(CSCC(=O)N2CCN(c3ccc(F)cc3)CC2)cc1	i	i	i	i	i
Cc1ccc(CN(C(=O)c2cc(=O)c3cc(Cl)c(C)cc3o2)C2CCS(=O)(=O)C2)cc1 (stereo not given)	19*	i	i	i	i
SMILES	TRPC4 PAM	TRPC6 inh	TRPC4 agonist	TRPC4 block	TRPC6 act
CN1CCN(c2ccc(S(=O)(=O)N3CCCCC3)cc2NC(=O)c2ccc(C#N)cc2)CC1	11*	i	i	i	i
Cc1ccc2ccccc2c1NC(=O)c1ccco1	i	i	i	i	i
Cc1ccc(SCCN)cc1C	i	i	83*	i	i
COc1ccc2c(c1)c(C(=O)CN1CCN(c3ccccc3)CC1)c(C)n2C	i	i	i	i	i
O=C(COc1coc(CN2CCN(c3ccccc3F)CC2)cc1=O)Nc1ccccc1	32*	i	i	i	i
CCO[C@@H]1OC(C(=O)NCc2nc3ccccc3[nH]2)=C[C@H](c2ccc(C(F)(F)F)cc2)[C@H]1CCCO	i	i	i	i	i
CCCCCn1c(=O)[nH]c2cc(C(=O)NCCN(CC)CC)ccc2c1=O	14*	i	i	i	i
Cc1cccc(OCC(=O)N/N=C/c2cc([N+](=O)[O-])ccc2N2CCOCC2)c1	i	i	i	i	i
CCC(CC)C(=O)Nc1cc(C)cc(C)c1	i	i	i	i	i
CCN(CC)CCSc1nc2ccc(OC)cc2[nH]1	i	i	124*	i	i
Cn1c(-c2ccc3c(c2)OCO3)cnc1NC(=O)CCC(=O)NCCc1ccccc1	i	i	i	i	i
O=C1S/C(=C\c2ccc(O)c([N+](=O)[O-])c2)C(=O)N1c1ccccc1Cl	i	i	i	-10*	i
COc1ccccc1C(=O)OCc1c(F)cccc1Cl	i	i	i	i	i
COCCCNC(=O)c1ccc2c(c1)OCO2	i	i	i	i	i
CCOc1ccc(-n2c(SCC(=O)Nc3nccs3)nnc2-c2ccoc2C)cc1	i	i	i	i	i
COC(=O)c1cccnc1-n1c(=O)c2cccnc2n(Cc2cccc(C(F)(F)F)c2)c1=O	i	i	i	i	i
Nc1ncc([N+](=O)[O-])c(N2CCCCCC2)n1	i	i	i	i	i
CC(C)c1c(O)nc(SCCN(C)C)[nH]c1=O	35*	i	i	i	i
